Active and inactive are the calls of the source. The calls are words filed in the database; no cut-off is given here.
Tests used:
Type in all cases: functional
T47D = assay: Growth inhibition of human T47D cells at 10 uM after 48 hrs by SRB assay; details: read-out: GI
How it was run: (§1)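 NCI 60-cell-line screen with a single 10 µM dose. Cells are grown in RPMI 1640 with 5% FBS and 2 mM L-glutamine, plated at 5000–40,000 cells/well according to doubling time, and preincubated 24 h at 37 °C, 5% CO2; time-zero plates are TCA-fixed at that point. Drug exposure is 48 h. Adherent cells are fixed with cold TCA, stained with 0.4% SRB in 1% acetic acid and read at 515 nm. Percent growth is calculated relative to time-zero and untreated controls and reported as GI%.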

HOP-62 = assay: Growth inhibition of human HOP62 cells at 10 uM after 48 hrs by SRB assay; details: HOP-62, 48 h, read-out: GI
How it was run: (§2)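 Cells grown in RPMI 1640 with 5% FBS and 2 mM L-glutamine, plated at 5000–40,000 cells/well by doubling time and preincubated 24 h (37 °C, 5% CO2); a time-zero plate is TCA-fixed. Single dose added, then 48 h incubation. Fixed with cold TCA, stained with 0.4% SRB, dye solubilized in 10 mM Tris base, absorbance at 515 nm; percent growth vs time-zero and untreated control.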

SK-OV-3 = assay: Growth inhibition of human SKOV3 cells at 10 uM after 48 hrs by SRB assay; details: SK-OV-3, 48 h, read-out: GI; how it was run: as §1
U-251 = assay: Growth inhibition of human U251 cells at 10 uM after 48 hrs by SRB assay; details: U-251, 48 h, read-out: GI; how it was run: as §1
KM12 = assay: Growth inhibition of human KM12 cells at 10 uM after 48 hrs by SRB assay; details: KM12, 48 h, read-out: GI; how it was run: as §2
HOP-92 = assay: Growth inhibition of human HOP92 cells at 10 uM after 48 hrs by SRB assay; details: HOP-92, 48 h, read-out: GI; how it was run: as §2
BT-549 = assay: Growth inhibition of human BT549 cells at 10 uM after 48 hrs by SRB assay; details: BT-549, 48 h, read-out: GI; how it was run: as §2
K562 = assay: Growth inhibition of human K562 cells at 10 uM after 48 hrs by SRB assay; details: K562, 48 h, read-out: GI; how it was run: as §2
NCI-H322M = assay: Growth inhibition of human NCI-H322M cells at 10 uM after 48 hrs by SRB assay; details: read-out: GI; how it was run: as §2
SK-MEL-5 = assay: Growth inhibition of human SK-MEL-5 cells at 10 uM after 48 hrs by SRB assay; details: SK-MEL-5, 48 h, read-out: GI; how it was run: as §2
CAKI-1 = assay: Growth inhibition of human Caki1 cells at 10 uM after 48 hrs by SRB assay; details: CAKI-1, 48 h, read-out: GI; how it was run: as §2
HCT-15 = assay: Growth inhibition of human HCT15 cells at 10 uM after 48 hrs by SRB assay; details: HCT-15, 48 h, read-out: GI; how it was run: as §2
786-0 = assay: Growth inhibition of human 786-0 cells at 10 uM after 48 hrs by SRB assay; details: 786-0, 48 h, read-out: GI; how it was run: as §2
RPMI-8226 = assay: Growth inhibition of human RPMI8226 cells at 10 uM after 48 hrs by SRB assay; details: RPMI-8226, 48 h, read-out: GI; how it was run: as §2
UACC-62 = assay: Growth inhibition of human UACC62 cells at 10 uM after 48 hrs by SRB assay; details: UACC-62, 48 h, read-out: GI; how it was run: as §1
SNB-75 = assay: Growth inhibition of human SNB75 cells at 10 uM after 48 hrs by SRB assay; details: SNB-75, 48 h, read-out: GI; how it was run: as §1
HL-60(TB) = assay: Growth inhibition of human HL-60(TB) cells at 10 uM after 48 hrs by SRB assay; details: HL-60, 48 h, read-out: GI
How it was run: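 Single-concentration pass across the 60-line panel in RPMI 1640 with 5% FBS. Cells preincubated 24 h, then exposed 48 h at 37 °C, 5% CO2. Read by SRB staining with absorbance at 515 nm. Percent growth is taken relative to time-zero and untreated controls and reported as percent growth inhibition (GI %).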

NCI-H226 = assay: Growth inhibition of human NCI-H226 cells at 10 uM after 48 hrs by SRB assay; details: NCI-H226, 48 h, read-out: GI; how it was run: as §2
MDA-MB-435 = assay: Growth inhibition of human MDA-MB-435 cells at 10 uM after 48 hrs by SRB assay; details: MDA-MB-435, 48 h, read-out: GI; how it was run: as §2
ACHN = assay: Growth inhibition of human ACHN cells at 10 uM after 48 hrs by SRB assay; details: read-out: GI; how it was run: as §2
HCT-116 = assay: Growth inhibition of human HCT116 cells at 10 uM after 48 hrs by SRB assay; details: HCT-116, 48 h, read-out: GI; how it was run: as §2
NCI-H23 = assay: Growth inhibition of human NCI-H23 cells at 10 uM after 48 hrs by SRB assay; details: NCI-H23, 48 h, read-out: GI; how it was run: as §2
SW-620 = assay: Growth inhibition of human SW620 cells at 10 uM after 48 hrs by SRB assay; details: SW-620, 48 h, read-out: GI; how it was run: as §1
NCI-H522 = assay: Growth inhibition of human NCI-H522 cells at 10 uM after 48 hrs by SRB assay; details: NCI-H522, 48 h, read-out: GI; how it was run: as §2
SN12C = assay: Growth inhibition of human SN12C cells at 10 uM after 48 hrs by SRB assay; details: read-out: GI; how it was run: as §1
CCRF-CEM = assay: Growth inhibition of human CCRF-CEM cells at 10 uM after 48 hrs by SRB assay; details: read-out: GI; how it was run: as §2
DU-145 = assay: Growth inhibition of human DU145 cells at 10 uM after 48 hrs by SRB assay; details: DU-145, 48 h, read-out: GI; how it was run: as §2
OVCAR-5 = assay: Growth inhibition of human OVCAR5 cells at 10 uM after 48 hrs by SRB assay; details: OVCAR-5, 48 h, read-out: GI; how it was run: as §2
MDA-MB-468 = assay: Growth inhibition of human MDA-MB-468 cells at 10 uM after 48 hrs by SRB assay; how it was run: as §2
[1] = Growth inhibition of human NCI-ADR-RES cells at 10 uM after 48 hrs by SRB assay; details: read-out: GI; how it was run: as §2
PC-3 = assay: Growth inhibition of human PC3 cells at 10 uM after 48 hrs by SRB assay; details: PC-3, 48 h, read-out: GI; how it was run: as §2
NCI-H460 = assay: Growth inhibition of human NCI-H460 cells at 10 uM after 48 hrs by SRB assay; details: NCI-H460, 48 h, read-out: GI; how it was run: as §2
SF-295 = assay: Growth inhibition of human SF295 cells at 10 uM after 48 hrs by SRB assay; details: SF-295, 48 h, read-out: GI; how it was run: as §2
MDA-MB-231 = assay: Growth inhibition of human MDA-MB-231 cells at 10 uM after 48 hrs by SRB assay; details: MDA-MB-231, 48 h, read-out: GI; how it was run: as §2

Structure (SMILES)	inhibition of growth at 10 µM (T47D)	inhibition of growth at 10 µM (HOP-62)	inhibition of growth at 10 µM (SK-OV-3)	inhibition of growth at 10 µM (KM12)	inhibition of growth at 10 µM (HOP-92)	inhibition of growth at 10 µM (BT-549)	inhibition of growth at 10 µM (K562)	inhibition of growth at 10 µM (NCI-H322M)	inhibition of growth at 10 µM (SK-MEL-5)	inhibition of growth at 10 µM (CAKI-1)	inhibition of growth at 10 µM (HCT-15)	inhibition of growth at 10 µM (786-0)	inhibition of growth at 10 µM (RPMI-8226)	inhibition of growth at 10 µM (UACC-62)	inhibition of growth at 10 µM (SNB-75)	inhibition of growth at 10 µM (HL-60(TB))	inhibition of growth at 10 µM (NCI-H226)	inhibition of growth at 10 µM (MDA-MB-435)	inhibition of growth at 10 µM (ACHN)	inhibition of growth at 10 µM (HCT-116)	also measured
Nc1ccc(Sc2ccc3c4c2cccc4c(=O)n2c4ccccc4nc32)cc1	60.4%	48.8%	46.1%	26.4%	71.3%	40.9%	39.7%	38.2%	60.6%	94.1%	59.5%	62.7%	50%	68.1%	56.3%	81.8%	59.4%	< 20%	77.9%	53.2%	inhibition of growth at 10 µM (U-251): 60.1%; inhibition of growth at 10 µM (NCI-H23): 62.5%; inhibition of growth at 10 µM (SW-620): 53.8%; inhibition of growth at 10 µM (NCI-H522): 40%; inhibition of growth at 10 µM (SN12C): 80.8%; inhibition of growth at 10 µM (CCRF-CEM): 55.1%; inhibition of growth at 10 µM (DU-145): 60.7%; inhibition of growth at 10 µM (OVCAR-5): < 20%; inhibition of growth at 10 µM (MDA-MB-468; MDA-MB-468, 48 h, read-out: GI): 56.5%; inhibition of growth at 10 µM [1]: 43.4%; inhibition of growth at 10 µM (PC-3): 49.6%; inhibition of growth at 10 µM (NCI-H460): 90.5%; inhibition of growth at 10 µM (SF-295): 88%; inhibition of growth at 10 µM (MDA-MB-231): 45.6%
O=c1[nH]cc(F)c(=O)[nH]1 [FLUOROURACIL]	56.7%	47.8%	77.5%	40.7%	50.6%	37.8%	42.3%	59.5%	33.7%	39.4%	26.5%	48.7%	41.4%	39.7%	65.9%	47.9%	69.5%	36.6%	39.3%	17.8%	inhibition of growth at 10 µM (U-251): 50.3%; inhibition of growth at 10 µM (NCI-H23): 39%; inhibition of growth at 10 µM (SW-620): 50.1%; inhibition of growth at 10 µM (NCI-H522): 58%; inhibition of growth at 10 µM (SN12C): 54%; inhibition of growth at 10 µM (CCRF-CEM): 57.1%; inhibition of growth at 10 µM (DU-145): 35.5%; inhibition of growth at 10 µM (OVCAR-5): 44.3%; inhibition of growth at 10 µM [1]: 47.6%; inhibition of growth at 10 µM (PC-3): 58.2%; inhibition of growth at 10 µM (NCI-H460): 13%; inhibition of growth at 10 µM (SF-295): 69.1%; inhibition of growth at 10 µM (MDA-MB-231): 78.1%
O=c1c2cccc3c(Nc4ccccn4)ccc(c32)c2nc3ccccc3n12	53.4%	32.2%	< 20%	25.2%	45.1%	< 20%	53.5%	25.5%	48.2%	48.2%	40.8%	< 20%	51%	35.7%	21.4%	37.7%	30.4%	< 20%	23.9%	35%	inhibition of growth at 10 µM (NCI-H23): 34.5%; inhibition of growth at 10 µM (SW-620): 22.9%; inhibition of growth at 10 µM (NCI-H522): 43.4%; inhibition of growth at 10 µM (SN12C): 28.3%; inhibition of growth at 10 µM (CCRF-CEM): 48.2%; inhibition of growth at 10 µM (DU-145): < 20%; inhibition of growth at 10 µM (OVCAR-5): < 20%; growth inhibition (GI) (MDA-MB-468): Active; inhibition of growth at 10 µM [1]: 25.4%; inhibition of growth at 10 µM (PC-3): 36%; inhibition of growth at 10 µM (NCI-H460): 47.3%; inhibition of growth at 10 µM (MDA-MB-231): 29.4%
